The record followed here is ChEMBL document CHEMBL3826935, “Synthesis and Pharmacology of (Pyridin-2-yl)methanol Derivatives as Novel and Selective Transient Receptor Potential Vanilloid 3 Antagonists” (J Med Chem, 2016).

Data set [1] deals with Liver microsome. As to the kind of experiment: Unbound intrinsic clearance in rat liver microsomes after 5 hrs by LC-MS/MS analysis. The class given is ADME. In short, it runs like this: (§1)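 Microsomal stability run in an automated high-throughput plate format. Intrinsic clearance corrected for nonspecific microsomal binding using measured unbound fraction (fu,mic), reported as unbound Clint in L/h/kg.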

Data set [2] concerns the target T1, Transient receptor potential cation channel subfamily V member 3 (Homo sapiens) (UniProt Q8NET8).
T1 sequence (whole entry): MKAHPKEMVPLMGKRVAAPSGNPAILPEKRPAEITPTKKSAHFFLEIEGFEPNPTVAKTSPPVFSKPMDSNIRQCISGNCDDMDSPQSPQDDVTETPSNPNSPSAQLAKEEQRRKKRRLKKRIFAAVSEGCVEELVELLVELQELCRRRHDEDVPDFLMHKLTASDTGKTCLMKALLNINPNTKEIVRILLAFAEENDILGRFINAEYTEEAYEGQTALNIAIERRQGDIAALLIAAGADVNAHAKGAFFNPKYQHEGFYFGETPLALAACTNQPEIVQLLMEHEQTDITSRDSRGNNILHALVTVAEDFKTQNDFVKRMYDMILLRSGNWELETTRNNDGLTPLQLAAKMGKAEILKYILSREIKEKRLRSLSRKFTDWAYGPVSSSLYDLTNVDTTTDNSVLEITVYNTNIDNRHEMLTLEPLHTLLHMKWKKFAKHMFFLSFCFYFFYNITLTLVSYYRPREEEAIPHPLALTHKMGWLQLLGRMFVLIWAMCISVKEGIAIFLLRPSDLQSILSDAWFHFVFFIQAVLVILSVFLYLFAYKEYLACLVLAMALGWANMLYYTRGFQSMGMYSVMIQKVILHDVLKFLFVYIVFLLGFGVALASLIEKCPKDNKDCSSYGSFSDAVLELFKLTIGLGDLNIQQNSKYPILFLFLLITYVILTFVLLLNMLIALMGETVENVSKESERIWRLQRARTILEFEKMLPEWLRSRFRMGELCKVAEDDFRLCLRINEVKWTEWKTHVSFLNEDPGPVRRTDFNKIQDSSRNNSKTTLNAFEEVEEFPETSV
As to the kind of experiment: Antagonist activity at human TRPV3 expressed in recombinant HEK293 cells assessed as inhibition of 2-APB induced calcium flux by FLIPR analysis. Format: cell-based. A digest of the protocol: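 HEK293 cells stably expressing human TRPV3 (I25V variant), plated the day before in DMEM + 10% FBS at 37 °C, 5% CO2. Calcium 4 dye loaded in Ca/Mg-free HEPES D-PBS pH 7.4 for 1–2 h at room temperature. Compound dilutions added with 3 min baseline, then 2-APB at 60 µM final; Ca2+ flux read 3 min on FLIPR. Kb from at least duplicates, averaged across independent runs.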
In general terms: Calcium assays in cells follow changes in intracellular calcium, usually with a dye or a luminescent sensor.

The target of data set [3] is T2, Nuclear receptor subfamily 1 group I member 2 (Homo sapiens, UniProt O75469).
T2 sequence (O75469 whole entry): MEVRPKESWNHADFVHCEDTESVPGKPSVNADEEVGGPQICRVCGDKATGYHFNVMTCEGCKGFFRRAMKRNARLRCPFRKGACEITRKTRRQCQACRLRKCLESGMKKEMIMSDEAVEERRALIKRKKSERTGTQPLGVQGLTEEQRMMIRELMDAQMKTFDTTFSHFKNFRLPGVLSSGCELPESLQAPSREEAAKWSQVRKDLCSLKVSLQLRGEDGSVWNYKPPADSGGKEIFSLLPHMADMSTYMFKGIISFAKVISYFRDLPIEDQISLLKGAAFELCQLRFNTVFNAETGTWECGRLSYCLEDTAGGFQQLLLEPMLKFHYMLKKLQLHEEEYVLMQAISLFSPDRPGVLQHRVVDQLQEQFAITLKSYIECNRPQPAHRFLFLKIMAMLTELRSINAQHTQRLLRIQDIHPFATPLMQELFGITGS
As to the kind of experiment: Activation of human PXR. The class given is ADME. The following applies: for Activity: human.

The species entered for data set [4] is Rattus norvegicus. As to the kind of experiment: Cardiotoxicity in rat assessed as increase in mean arterial pressure. Format: toxicity, organism-based, Artery. The following applies: in vivo.
For data set [5], the species on record is Rattus norvegicus. As to the kind of experiment: Cardiotoxicity in rat assessed as increase in cardiac contractility at plasma concentration of 4.7 ug/ml. Format: toxicity, organism-based.
For data set [6], the system named is Liver microsome. As to the kind of experiment: Unbound intrinsic clearance in human liver microsomes after 5 hrs by LC-MS/MS analysis. The class given is ADME. A digest of the protocol:
as §1
In general terms: Microsomes from liver hold many membrane-bound enzymes, among them those of drug oxidation.

Data set [7] concerns Plasma. As to the kind of experiment: Plasma concentration in rat. The class given is ADME, cell-free.

Turning to `O[C@H](c1ccccn1)[C@]1(c2ccnc(C(F)(F)F)c2)C[C@@H](O)C1`, the figures for the CL free in data set [1] and in data set [6] were 200 mL/min/kg and 83 mL/min/kg, respectively. Besides, the Kb (as a rule, the affinity of an antagonist, worked out from how it opposes an agonist) in data set [2] turned out to be 530 nM. The Activity result in data set [3] is on record as “Not Active”; in data set [4] it was “Non-toxic”; in data set [5], “Non-toxic”.
For `C[C@]1(O)C[C@](c2ccc(C(F)(F)F)cc2)([C@H](O)c2ccccn2)C1`, the CL free worked out at 100 mL/min/kg in data set [1] and 33 mL/min/kg in data set [6]. Besides, in data set [2], the Kb is 4790 nM. Moreover, the results for the Activity result in data set [3], in data set [4] and in data set [5] were “Not Active”, “Non-toxic” and “Non-toxic”, respectively.
`O[C@H](c1ccccn1)C1(c2ccc(OC(F)(F)F)cc2)CC(F)(F)C1`: the Cp in data set [7] is 4700 ng/mL. In addition, the CL free amounted to 200 mL/min/kg in data set [1] and 183 mL/min/kg in data set [6]. Further, in data set [2], the Kb is 40 nM. Besides, a half-maximal effect in data set [3] (EC50) was put at 5700 nM. The values for the Activity in data set [4] and in data set [5] were 16% and 29%, respectively.
For `O[C@H](c1ccccn1)[C@]1(c2ccnc(C(F)(F)F)c2)C[C@H](O)C1`, the CL free in data set [1] came to 50 mL/min/kg; in data set [6] it was 33 mL/min/kg. Moreover, in data set [2], the Kb is 60 nM. For the same molecule, the Activity entry is listed as “Not Active” in data set [3], “Non-toxic” in data set [4] and “Non-toxic” in data set [5].
As to `C[C@]1(O)C[C@@](c2ccc(OC(F)(F)F)cc2)([C@@H](O)c2ccccn2)C1`, the CL free in data set [1] was found to be 100 mL/min/kg; in data set [6] it was 50 mL/min/kg. Also, the Kb in data set [2] is > 10400 nM. The results for the Activity result in data set [3], in data set [4] and in data set [5] were “Not Active”, “Non-toxic” and “Non-toxic”, respectively.
In the case of `O[C@H](c1ccccn1)[C@]1(c2cc(C(F)(F)F)ccn2)C[C@@H](O)C1`, the CL free in data set [1] is 50 mL/min/kg; in data set [6], 33 mL/min/kg. Besides, the Kb in data set [2] was found to be 320 nM. For the same molecule, the figures for the Activity entry in data set [3], in data set [4] and in data set [5] were “Not Active”, “Non-toxic” and “Non-toxic”, respectively.
Take `C[C@]1(O)C[C@](c2cccc(C(F)(F)F)c2)([C@H](O)c2ccccn2)C1`: the values for the CL free in data set [1] and in data set [6] were 67 mL/min/kg and 33 mL/min/kg, respectively. Moreover, the Kb in data set [2] came to 1550 nM. In addition, the Activity entry in data set [3] is given as “Not Active”; in data set [4], “Non-toxic”; in data set [5] it was “Non-toxic”.
Consider `C[C@]1(O)C[C@@](c2ccnc(C(F)(F)F)c2)([C@H](O)c2ccccn2)C1`, for which the values for the CL free in data set [1] and in data set [6] were 50 mL/min/kg and 67 mL/min/kg, respectively. For the same molecule, the Kb in data set [2] came to 4270 nM. The results for the Activity entry in data set [3], in data set [4] and in data set [5] were “Not Active”, “Non-toxic” and “Non-toxic”, respectively.
`C[C@]1(O)C[C@@](c2cc(C(F)(F)F)ccn2)([C@H](O)c2ccccn2)C1`: the CL free amounted to 120 mL/min/kg in data set [1] and 33 mL/min/kg in data set [6]. The Kb in data set [2] amounted to 730 nM. The values for the Activity result in data set [3], in data set [4] and in data set [5] were “Not Active”, “Non-toxic” and “Non-toxic”, respectively.
In the case of `O[C@H](c1ccccn1)[C@]1(c2cccc(OC(F)(F)F)c2)C[C@H](O)C1`, the CL free turned out to be 120 mL/min/kg in data set [1] and 150 mL/min/kg in data set [6]. In addition, the Kb in data set [2] was 40 nM. For the same molecule, the Activity entry in data set [3] is “Not Active”; in data set [4], “Non-toxic”; in data set [5] it was “Non-toxic”.
For `C[C@]1(O)C[C@](c2ccnc(C(F)(F)F)c2)([C@H](O)c2ccccn2)C1`, the CL free in data set [1] was 83 mL/min/kg; in data set [6], 67 mL/min/kg. Besides, the Kb in data set [2] came to 500 nM. The values for the Activity result in data set [3], in data set [4] and in data set [5] were “Not Active”, “Non-toxic” and “Non-toxic”, respectively.
Turning to `C[C@]1(O)C[C@@](c2ccc(OC(F)(F)F)cc2)([C@H](O)c2ccccn2)C1`, the CL free in data set [1] was found to be 130 mL/min/kg; in data set [6], 67 mL/min/kg. Also, the Kb in data set [2] worked out at 330 nM. In addition, the figures for the Activity result in data set [3], in data set [4] and in data set [5] were “Not Active”, “Non-toxic” and “Non-toxic”, respectively.
In the case of `C[C@]1(O)C[C@@](c2cccc(C(F)(F)F)c2)([C@H](O)c2ccccn2)C1`, the results for the CL free in data set [1] and in data set [6] were 317 mL/min/kg and 150 mL/min/kg, respectively. The Kb in data set [2] stood at 300 nM. Further, the Activity result in data set [3] is recorded as “Not Active”; in data set [4], “Non-toxic”; in data set [5] it was “Non-toxic”.
Consider `C[C@]1(O)C[C@](c2cccc(OC(F)(F)F)c2)([C@H](O)c2ccccn2)C1`, for which the CL free in data set [1] was 50 mL/min/kg; in data set [6] it was 120 mL/min/kg. In data set [2], the Kb was 1310 nM. For the same molecule, the results for the Activity entry in data set [3], in data set [4] and in data set [5] were “Not Active”, “Non-toxic” and “Non-toxic”, respectively.
For the molecule `O[C@H](c1ccccn1)[C@]1(c2cccc(C(F)(F)F)c2)C[C@H](O)C1`, the CL free is 183 mL/min/kg in data set [1] and 130 mL/min/kg in data set [6]. For the same molecule, the Kb in data set [2] came out at 90 nM. The Activity entry in data set [3] is “Not Active”; in data set [4] it was “Non-toxic”; in data set [5], “Non-toxic”.
For `C[C@]1(O)C[C@](c2ccc(OC(F)(F)F)cc2)([C@H](O)c2ccccn2)C1`, the values for the CL free in data set [1] and in data set [6] were 100 mL/min/kg and 50 mL/min/kg, respectively. In addition, the Kb in data set [2] stood at 1510 nM. Moreover, the Activity entry in data set [3] is on record as “Not Active”; in data set [4], “Non-toxic”; in data set [5], “Non-toxic”.
On to `C[C@]1(O)C[C@](c2cc(C(F)(F)F)ccn2)([C@@H](O)c2ccccn2)C1`, for which the CL free in data set [1] was found to be 100 mL/min/kg; in data set [6], 33 mL/min/kg. For the same molecule, the Kb in data set [2] is > 9100 nM. For the same molecule, the values for the Activity result in data set [3], in data set [4] and in data set [5] were “Not Active”, “Non-toxic” and “Non-toxic”, respectively.
